Measured values pooled from the literature.
Protocols differ between the studies behind these lines.
DRD3: D(3) dopamine receptor (DRD3, Homo sapiens, UniProt P35462)
SLC6A3: Sodium-dependent dopamine transporter (SLC6A3, Homo sapiens, UniProt Q01959)
PDE10A: cAMP and cAMP-inhibited cGMP 3',5'-cyclic phosphodiesterase 10A (PDE10A, Homo sapiens, UniProt Q9Y233)

Compound	target	assay	conditions	quantity	value
Cc1[nH]c(C)c(S(=O)(=O)Nc2ccc(Cl)c(Cl)c2Cl)c1C(=O)N1CCC(F)(F)C1	DRD3	β-arrestin recruitment, agonist	90 min	Emax	92%
OC[C@@]12C[C@@H]1[C@@H](n1cnc3c(NC(C4CCC4)C4CCC4)nc(C#Cc4ccc(Cl)s4)nc31)[C@H](O)[C@@H]2O	SLC6A3	ligand displacement, radioligand	10 µM	inhibition	78%
Cc1[nH]cc(S(=O)(=O)Nc2ccc(C(F)(F)F)c(Cl)c2)c1C(=O)N1CCC(F)(F)C1	DRD3	β-arrestin recruitment, agonist	90 min	Emax	91%
CCOC(=O)C12CC1C(n1ccc3c(NCCCc4ccccc4)nc(C#Cc4ccc(Cl)s4)nc31)C(O)C2O (stereo not shown)	SLC6A3	ligand displacement, radioligand	10 µM	inhibition	61%
COc1cc2ncnc(Cc3cccc(-c4ccncc4)c3)c2cc1OC	PDE10A	enzyme activity, inhibitor, FP	0.1 µM	inhibition	57%
Cc1[nH]c(C)c(S(=O)(=O)Nc2ccc(Cl)c(C(F)(F)F)c2)c1C(=O)N1CCCC1	DRD3	β-arrestin recruitment, agonist	90 min	Emax	88%
Cc1cc(O)c(-c2ccc([C@@H](C)CN(C)C)cc2)c2c1[nH]c(=O)c1sccc12	Cyclin-dependent kinase 12 (CDK12, Homo sapiens, UniProt Q9NYV4)	enzyme activity, inhibitor	0.1 µM	inhibition	0.174%
N#CC[C@@]12C[C@@H]1[C@@H](n1cnc3c(NCCCCCc4ccccc4)nc(I)nc31)[C@H](O)[C@@H]2O	SLC6A3	ligand displacement, radioligand	10 µM	inhibition	23%
COc1cc2ncnc(Cc3cccc(Cl)c3)c2cc1OC	PDE10A	enzyme activity, inhibitor, FP	0.1 µM	inhibition	68%
CCOC(=O)[C@@]12C[C@@H]1[C@@H](n1cnc3c(NCCCCCCc4ccccc4)nc(I)nc31)[C@H](O)[C@@H]2O	SLC6A3	ligand displacement, radioligand	10 µM	inhibition	73%
c1ccc2c(Cc3ccc4cn(C5COC5)nc4c3)nccc2c1	PDE10A	enzyme activity, inhibitor, FP	0.1 µM	inhibition	0%
OC[C@@]12C[C@@H]1[C@@H](n1cnc3c(N[C@@H](C4CCC4)C4CC4)nc(C#Cc4ccc(Cl)s4)nc31)[C@H](O)[C@@H]2O	SLC6A3	ligand displacement, radioligand	10 µM	inhibition	80%
Cc1[nH]cc(S(=O)(=O)Nc2ccc(C(F)(F)F)c(Cl)c2)c1C(=O)N(C)C	DRD3	β-arrestin recruitment, agonist	90 min	Emax	83%
CCOC(=O)[C@@]12C[C@@H]1[C@@H](n1ccc3c(NCCCCc4ccccc4)nc(C#Cc4ccccc4)nc31)[C@H](O)[C@@H]2O	SLC6A3	ligand displacement, radioligand	10 µM	inhibition	66%
Cc1[nH]c(C)c(S(=O)(=O)Nc2ccc(C(F)(F)F)c(Cl)c2)c1C(=O)NCC(F)(F)F	DRD3	β-arrestin recruitment, agonist	90 min	Emax	98%
COc1ccc2nccc(Cc3cccc(-c4ccc(C(=O)O)cc4)c3)c2c1	PDE10A	enzyme activity, inhibitor, FP	0.1 µM	inhibition	11%
CCOC(=O)[C@@]12C[C@@H]1[C@@H](n1ccc3c(NCCCCCc4ccccc4)nc(C#Cc4ccccc4)nc31)[C@H](O)[C@@H]2O	SLC6A3	ligand displacement, radioligand	10 µM	inhibition	63%
COc1cc2ccnc(Cc3ccc4cnn(C)c4c3)c2cc1OC	PDE10A	enzyme activity, inhibitor, FP	0.1 µM	inhibition	69%
CCCCC(=O)Nc1ccc(-c2ccc3ncn(CCC)c(=O)c3c2)cn1	Discoidin domain-containing receptor 2 (DDR2, Homo sapiens, UniProt Q16832)	binding, competition with immobilised ligand	0.5 µM	remaining binding	100%
COc1ccc2oc(-c3ccc4nc(N)oc4c3)c/c(=N\c3ccccc3NC(=O)CCN)c2c1	AP2-associated protein kinase 1 (AAK1, Homo sapiens, UniProt Q2M2I8)	binding	1 µM	remaining binding	98%
COc1ccc2ccnc(Cc3cccc(-c4ccccc4)c3)c2c1	PDE10A	enzyme activity, inhibitor, FP	0.1 µM	inhibition	5%
Cc1[nH]c(C)c(S(=O)(=O)Nc2ccc(C(F)(F)F)c(Cl)c2)c1C(=O)N1CCCC1	DRD3	β-arrestin recruitment, agonist	90 min	Emax	92%
c1ccc(-c2cccc(Cc3ccnc4ccccc34)c2)cc1	PDE10A	enzyme activity, inhibitor, FP	0.1 µM	inhibition	0%
Cc1[nH]c(C)c(S(=O)(=O)Nc2ccc([N+](=O)[O-])c(Cl)c2)c1C(=O)N1CCC(F)(F)C1	DRD3	β-arrestin recruitment, agonist	90 min	Emax	101%
N#C[C@@]12C[C@@H]1[C@@H](n1cnc3c(Nc4ccc(Cl)c(Cl)c4)nc(I)nc31)[C@H](O)[C@@H]2O	SLC6A3	ligand displacement, radioligand	10 µM	inhibition	-9%
C1=C/COCc2cc(ccc2OCCN2CCCC2)Nc2nccc(n2)-c2cccc(c2)COC/1	Calcium/calmodulin-dependent protein kinase type IV (CAMK4, Homo sapiens, UniProt Q16566)	binding	0.1 µM	remaining binding	100%
c1ccc(-c2cccc(Cc3ccnc4cc(C5COC5)ccc34)c2)cc1	PDE10A	enzyme activity, inhibitor, FP	0.1 µM	inhibition	3%
Cc1[nH]c(C)c(S(=O)(=O)Nc2ccc(C(F)(F)F)c(Cl)c2)c1C(=O)N1CC(F)(F)C(F)(F)C1	DRD3	β-arrestin recruitment, agonist	90 min	Emax	100%
